Data from ChEMBL document CHEMBL3124866, “Small molecular antibacterial peptoid mimics: the simpler the better!” (J Med Chem, 2014).
Values after ≈ are worked out from the molar mass of the structure shown. Active and inactive are the calls of the source. The calls are words filed in the database; no cut-off is given here. Residues, ends and D or L forms follow the SMILES beside them.

Key:
Escherichia coli [1] = experiment: Antibacterial activity against drug-sensitive Escherichia coli MTCC 443 assessed as merging of dead bacteria with each other at 10 X MIC after 2 hrs by field-emission scanning electron microscopic analysis; format: functional, organism-based
Procedure, shortened: (§1)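 Cells grown 6 h (E. coli in LB, S. aureus in yeast-dextrose broth) were resuspended at 10^6 cells/mL in nutrient media pH 7.4. They were treated at 10× MIC at 37 °C for 2 h with 250 rpm shaking, beside an untreated control. Cells were pelleted, dehydrated through a 30–100% ethanol series and dried on silicon wafer. S. aureus was sputter-coated; E. coli was imaged uncoated by FESEM.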

Klebsiella pneumoniae = experiment: Antibacterial activity against beta-lactam-resistant Klebsiella pneumoniae ATCC 700603 after 24 hrs by broth microdilution assay; format: functional; conditions: ATCC 700603, 24 h
Procedure, shortened: (§2)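 MIC by broth microdilution. Cultures were grown 6 h to ~10^9 cfu/mL, then diluted to 10^5 cfu/mL. Media: yeast-dextrose broth for MRSA, BHI for VRE, and beef extract/peptone nutrient broth for K. pneumoniae. Compounds were serially diluted in water, 50 µL added to 150 µL cells, and incubated 24 h at 37 °C. OD600 triplicates were sigmoid-fitted; MIC is the point where OD equals the no-bacteria control. Mean ± SEM of ≥2 experiments.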

Staphylococcus aureus [2] = experiment: Bactericidal activity against drug-sensitive Staphylococcus aureus MTCC 737 at 2 X MIC after 24 hrs by time-kill assay; format: functional, organism-based
Procedure, shortened: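 S. aureus at ~1.8×10^6 CFU/mL in fresh media was exposed at MIC and 2× MIC. Samples were taken at 0, 1, 2, 3, 6 and 24 h and serially diluted 10-fold in 0.9% saline. They were plated on yeast-dextrose agar at 37 °C overnight, and colonies were counted as log10 CFU/mL.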

[3] = Therapeutic index, ratio of HC50 for human erythrocytes to MIC for drug-sensitive Pseudomonas aeruginosa ATCC 4676; conditions: read-out: TI
Enterococcus faecium [4] = experiment: Antibacterial activity against vancomycin-resistant Enterococcus faecium ATCC 51559 after 24 hrs by broth microdilution assay; format: functional; conditions: ATCC 51559, 24 h; procedure, shortened: as §2
Escherichia coli [5] = experiment: Antibacterial activity against drug-sensitive Escherichia coli MTCC 443 assessed as disruption of cell membrane at 10 X MIC after 2 hrs by field-emission scanning electron microscopic analysis; format: functional, organism-based; procedure, shortened: as §1
Pseudomonas aeruginosa [6] = experiment: Antibacterial activity against drug-sensitive Pseudomonas aeruginosa ATCC 4676 after 24 hrs by broth microdilution assay; format: functional; conditions: ATCC 4676, 24 h
Procedure, shortened: (§3)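 Bacteria grown 6 h to ~10^9 cfu/mL and diluted to 10^5 cfu/mL in nutrient media. Growth media were LB (E. coli), yeast-dextrose broth (S. aureus, P. aeruginosa) and BHI (E. faecium). Compound was serially diluted in water and added 1:3 to bacteria, then incubated 37 °C for 24 h with OD600 read-out. Triplicate ODs were sigmoid-fitted; MIC was taken where OD matched the no-bacteria control. At least two independent experiments.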

[7] = Stability of the compound assessed as trypsin (unknown origin)-mediated drug degradation at 1 mg/ml up to 24 hrs by LC-MS analysis; format: ADME; conditions: human
Procedure, shortened: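 Compound at 1 mg/mL (solution before mixing) was incubated with trypsin in 0.1 M NH4HCO3 at 37 °C. Aliquots were taken from 0 min to 24 h, diluted with water and analyzed by LC-MS for new products and total ion current. A no-trypsin control was sampled at 0 and 24 h.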

Escherichia coli [8] = experiment: Antibacterial activity against drug-sensitive Escherichia coli MTCC 443 assessed as outer cytoplasmic membrane permeabilization at MIC measured up to 10 mins by N-phenylnaphthylamine dye-based fluorescence assay; format: functional, organism-based
Procedure, shortened: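 Mid-log E. coli (6 h, 10^8 cells/mL) were washed and resuspended in 5 mM glucose/5 mM HEPES pH 7.2 with 10 µM NPN. Compound was added in water. Outer membrane uptake of NPN was followed as fluorescence increase (ex 350 nm, em 420 nm) for 10 min.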

[9] = Hemolytic activity in human erythrocytes after 1 hr by spectrophotometric analysis; format: ADME, cell-based, Erythrocyte
Procedure, shortened: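 Heparinized fresh human erythrocytes at 5 vol% in PBS pH 7.4 were mixed 3:1 with serially diluted compound and held 1 h at 37 °C. Plates were centrifuged and supernatant A540 read. Hemolysis was scaled between an untreated control and a Triton X-100 (100% lysis) control. HC50 is the mean of at least two independent triplicate experiments.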

Escherichia coli [10] = experiment: Antibacterial activity against drug-sensitive Escherichia coli MTCC 443 at MIC measured […] by DiSC3(5) dye-based fluorimetric analysis; format: functional, organism-based
Procedure, shortened: (§4)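 Mid-log cells were washed and resuspended at 10^8 cfu/mL in 5 mM glucose, 5 mM HEPES and 100 mM KCl (1:1:1). They were loaded with 2 µM DiSC3(5) for 10 min (S. aureus) or 20 min (P. aeruginosa, E. coli), then stabilized 2 min at room temperature. Compound was added and depolarization read as fluorescence increase (ex 622 nm, em 670 nm) over 10 min.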

Staphylococcus aureus [11] = experiment: Antibacterial activity against drug-sensitive Staphylococcus aureus MTCC 737 preincubated for 3 hrs in 50% human plasma measured after 24 hrs by broth microdilution assay; format: functional; conditions: MTCC 737, Plasma
Procedure, shortened: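 Plasma was separated by centrifuging fresh human blood. Compound at 1600 µg/mL in 50% plasma was preincubated at 37 °C for 0, 3 or 6 h. Two-fold dilutions were added 1:3 to S. aureus at 10^5 cfu/mL and incubated 37 °C for 24 h. MIC was read by OD as in the broth assay.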

Enterococcus faecium [12] = experiment: Antibacterial activity against drug-sensitive Enterococcus faecium ATCC 19634 after 24 hrs by broth microdilution assay; format: functional; conditions: ATCC 19634, 24 h; procedure, shortened: as §3
Escherichia coli [13] = experiment: Antibacterial activity against drug-sensitive Escherichia coli MTCC 443 after 24 hrs by broth microdilution assay; format: functional; conditions: MTCC 443, 24 h; procedure, shortened: as §3
Staphylococcus aureus [14] = experiment: Antibacterial activity against methicillin-resistant Staphylococcus aureus ATCC 33591 after 24 hrs by broth microdilution assay; format: functional; conditions: ATCC 33591, 24 h; procedure, shortened: as §2
Staphylococcus aureus [15] = experiment: Antibacterial activity against drug-sensitive Staphylococcus aureus MTCC 737 assessed as inner cytoplasmic membrane permeabilization at MIC measured up to 10 mins by propidium iodide staining-based fluorescence assay; format: functional, organism-based
Procedure, shortened: (§5)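 Mid-log S. aureus were harvested, washed and resuspended in 5 mM HEPES/5 mM glucose pH 7.2 containing 15 µM propidium iodide. Compound was added and PI uptake followed as fluorescence increase (ex 535 nm, em 617 nm) for 10 min.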

Staphylococcus aureus [16] = experiment: Antibacterial activity against drug-sensitive Staphylococcus aureus MTCC 737 assessed as cytoplasmic membrane depolarization at MIC measured up to 12 mins by DiSC3(5) dye-based fluorimetric analysis; format: functional, organism-based; procedure, shortened: as §4
[17] = Retention time of the compound by HPLC analysis; format: physicochemical
Staphylococcus aureus [18] = experiment: Antibacterial activity against drug-sensitive Staphylococcus aureus MTCC 737 after 24 hrs by broth microdilution assay; format: functional; conditions: MTCC 737, 24 h; procedure, shortened: as §3
Staphylococcus aureus [19] = experiment: Antibacterial activity against drug-sensitive Staphylococcus aureus MTCC 737 assessed as formation of blebs and holes at 10 X MIC after 2 hrs by field-emission scanning electron microscopic analysis; format: functional, organism-based; procedure, shortened: as §1
Staphylococcus aureus [20] = experiment: Antibacterial activity against drug-sensitive Staphylococcus aureus MTCC 737 assessed as change in cell membrane morphology at 10 X MIC after 1.5 hrs by SYTO and propidium iodide staining-based fluorescence microscopic analysis; format: functional, organism-based
Procedure, shortened: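 Suspension at 10^9 cells/mL was treated at 10× MIC for 1.5 h, beside an untreated control. Cells were pelleted, resuspended in PBS and mixed with a probe mix of 3.0 µM SYTO 9 and 15.0 µM PI. After 15 min in the dark, cells were examined by fluorescence microscopy.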

Staphylococcus aureus [21] = experiment: Antibacterial activity against drug-sensitive Staphylococcus aureus MTCC 737 assessed as cytoplasmic membrane depolarization at MIC to 4 X MIC measured […] by DiSC3(5) dye-based fluorimetric analysis; format: functional, organism-based; procedure, shortened: as §4
Staphylococcus aureus [22] = experiment: Bactericidal activity against methicillin-resistant Staphylococcus aureus ATCC 33591 at 6 X MIC after 1 hr by time-kill assay; format: functional
Procedure, shortened: (§6)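 Time-kill: MRSA (~1.8×10^6 CFU/mL in fresh media) exposed at 37 °C to compound at 1×, 3× or 6× MIC. Aliquots taken at 0, 1, 2, 3, 6 and 24 h, 10-fold serially diluted in 0.9% saline, plated on yeast-dextrose agar, incubated overnight at 37 °C. Colonies counted, expressed as log10 CFU/mL.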

Pseudomonas aeruginosa [23] = experiment: Antibacterial activity against drug-sensitive Pseudomonas aeruginosa ATCC 4676 at MIC to 2 X MIC measured […] by DiSC3(5) dye-based fluorimetric analysis; format: functional, organism-based; procedure, shortened: as §4
Staphylococcus aureus [24] = experiment: Bactericidal activity against methicillin-resistant Staphylococcus aureus ATCC 33591 at 3 X MIC after 6 hrs by time-kill assay; format: functional, organism-based; procedure, shortened: as §6
Staphylococcus aureus [25] = experiment: Antibacterial activity against drug-sensitive Staphylococcus aureus MTCC 737 assessed as inner cytoplasmic membrane permeabilization at 2 X MIC to 4 X MIC measured up to 10 mins by propidium iodide staining-based fluorescence assay; format: functional, organism-based; procedure, shortened: as §5
Escherichia coli [26] = experiment: Ratio of MSI-78 MIC to compound MIC for Escherichia coli; format: functional
Escherichia coli [27] = experiment: Antibacterial activity against Escherichia coli ATCC 25922 after 24 hrs by broth microdilution assay; format: functional; conditions: ATCC 25922, 24 h
Enterococcus faecium [28] = experiment: Antibacterial activity against Enterococcus faecium ATCC 29212 after 24 hrs by broth microdilution assay; conditions: ATCC 29212, 24 h
Pseudomonas aeruginosa [29] = experiment: Antibacterial activity against Pseudomonas aeruginosa ATCC 27853 after 24 hrs by broth microdilution assay; format: functional; conditions: ATCC 27853, 24 h
Staphylococcus aureus [30] = experiment: Antibacterial activity against Staphylococcus aureus ATCC 29213 after 24 hrs by broth microdilution assay; format: functional; conditions: ATCC 29213, 24 h

SMILES	Activity (Escherichia coli [1])	MIC (Klebsiella pneumoniae)	selectivity ratio [3]	MIC (Enterococcus faecium [4])	Activity (Escherichia coli [5])	MIC (Pseudomonas aeruginosa [6])	HC50 at 1 h [9]	MIC (Enterococcus faecium [12])	MIC (Escherichia coli [13])	MIC (Staphylococcus aureus [14])	Retention_time [17]	MIC (Staphylococcus aureus [18])	Activity (Staphylococcus aureus [19])	Activity (Staphylococcus aureus [20])	other results
CCCCCCN(Cc1cccc2ccccc12)C(=O)[C@@H](N)CCCCN.O=C(O)C(F)(F)F.O=C(O)C(F)(F)F	Active	100 µg/mL	50	54 µg/mL	Active	11 µg/mL	508 µg/mL	34 µg/mL	25 µg/mL	65 µg/mL	11.8 min	20 µg/mL	Active	Active	Activity (Staphylococcus aureus [2]): Active; Stability [7]: Stable; Activity (Escherichia coli [8]): Active; Activity (Escherichia coli [10]): Active; MIC (Staphylococcus aureus [11]): 30 µg/mL; Activity (Staphylococcus aureus [15]): Active; Activity (Staphylococcus aureus [16]): Active
CCCCCCN(Cc1c2ccccc2c(Cl)c2ccccc12)C(=O)[C@@H](N)CCCCN.O=C(O)C(F)(F)F.O=C(O)C(F)(F)F	Active	16 µg/mL	50	5.2 µg/mL	Active	1.6 µg/mL	82 µg/mL	3.3 µg/mL	3.5 µg/mL	2.8 µg/mL	13.6 min	2.4 µg/mL	Active	Active	Activity (Staphylococcus aureus [21]): Active; log10CFU/ml (Staphylococcus aureus [22]): 6; Activity (Pseudomonas aeruginosa [23]): Active; Activity (Staphylococcus aureus [24]): Active; Activity (Staphylococcus aureus [25]): Active; Ratio (Escherichia coli [26]): 5
CC[C@H](C)[C@H](NC(=O)CN)C(=O)NCC(=O)N[C@@H](CCCCN)C(=O)N[C@@H](Cc1ccccc1)C(=O)N[C@@H](CC(C)C)C(=O)N[C@@H](CCCCN)C(=O)N[C@@H](CCCCN)C(=O)N[C@@H](C)C(=O)N[C@@H](CCCCN)C(=O)N[C@@H](CCCCN)C(=O)N[C@@H](Cc1ccccc1)C(=O)NCC(=O)N[C@@H](CCCCN)C(=O)N[C@@H](C)C(=O)N[C@@H](Cc1ccccc1)C(=O)N[C@H](C(=O)N[C@@H](CCCCN)C(=O)N[C@H](C(=O)N[C@@H](CC(C)C)C(=O)N[C@@H](CCCCN)C(=O)N[C@@H](CCCCN)C(N)=O)[C@@H](C)CC)C(C)C [PEXIGANAN] (H-GIGKFLKKAKKFGKAFVKILKK-NH2)		8 µg/mL (≈ 3.23 µM)		8 µg/mL (≈ 3.23 µM)						16 µg/mL (≈ 6.46 µM)					MIC (Escherichia coli [27]): 16 µg/mL (≈ 6.46 µM); MIC (Enterococcus faecium [28]): 64 µg/mL (≈ 25.8 µM); MIC (Pseudomonas aeruginosa [29]): 8 µg/mL (≈ 3.23 µM); MIC (Staphylococcus aureus [30]): 8 µg/mL (≈ 3.23 µM)
